Measurements reported in ChEMBL document CHEMBL2321827, “Allopregnanolone and pregnanolone analogues modified in the C ring: synthesis and activity” (J Med Chem, 2013).

Legend:
Type in all cases: cell-based
Cerebral cortex neuron [1] = assay: Stimulation of [3H]flunitrazepam binding to GABA type A receptor in mouse primary cortical neurons at 100 uM after 30 mins by liquid scintillation counting analysis relative to allopregnanolone
Summary of the method: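 Intact E16 mouse cortical neurons cultured 7–9 days, washed in HEPES pH 7.3, then incubated 30 min at 25 °C with 1.3–2.0 nM [3H]flunitrazepam and 100 μM compound in triplicate. Nonspecific binding was defined with 20 μM diazepam and radioactivity counted by scintillation. Binding increase is given as % of the maximal effect of 60 μM allopregnanolone, mean ± sd, n = 2–4.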

[2] = Stimulation of [3H]flunitrazepam binding to GABA type A receptor in mouse primary cortical neurons after 30 mins by liquid scintillation counting analysis; conditions: cerebral cortex neuron
Summary of the method: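 Cortical neurons from E16 mouse embryos, cultured 7–9 days with FUdR/uridine against glia, then washed in HEPES buffer pH 7.3. Intact cells were incubated with 1.3–2.0 nM [3H]flunitrazepam and compound (1 nM–300 μM, ≥6 concentrations, triplicate, final DMSO 100 μM) for 30 min at 25 °C. Nonspecific binding used 20 μM diazepam. EC50 came from a sigmoid fit, mean ± sd, n = 2–4.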

Cerebral cortex neuron [3] = assay: Stimulation of [3H]flunitrazepam binding to GABA type A receptor in primary cortical neurons relative to allopregnanolone

Structure (SMILES): C#C[C@]1(O)C[C@]2(C)[C@@H](C(C)=O)CC[C@H]2[C@@H]2CC[C@@H]3C[C@H](O)CC[C@]3(C)[C@H]21
- Emax (Cerebral cortex neuron [1]): 91%
- EC50 [2]: 14 µM

Structure (SMILES): CC(=O)[C@H]1CC[C@H]2[C@@H]3CC[C@H]4C[C@H](O)CC[C@]4(C)[C@H]3C(=O)C[C@]12C [ALFAXALONE]
- Emax (Cerebral cortex neuron [1]): 92%
- EC50 [2]: 4.6 µM

Structure (SMILES): CC(=O)[C@H]1CC[C@H]2[C@@H]3CC[C@@H]4C[C@H](O)CC[C@]4(C)[C@H]3[C@H](O)C[C@]12C
- Emax (Cerebral cortex neuron [1]): 43%
- EC50 [2]: 71 µM

Structure (SMILES): C=C1C[C@]2(C)[C@@H](C(C)=O)CC[C@H]2[C@@H]2CC[C@H]3C[C@H](O)CC[C@]3(C)[C@@H]12
- Emax (Cerebral cortex neuron [1]): 102%
- EC50 [2]: 1.2 µM

Structure (SMILES): C=C1C[C@]2(C)[C@@H](C(C)=O)CC[C@H]2[C@@H]2CC[C@@H]3C[C@H](O)CC[C@]3(C)[C@@H]12
- Emax (Cerebral cortex neuron [1]): 28%
- EC50 [2]: 37.5 µM

Structure (SMILES): CC(=O)[C@H]1CC[C@H]2[C@@H]3CC[C@H]4C[C@H](O)CC[C@]4(C)[C@H]3[C@H](N)C[C@]12C
- Emax (Cerebral cortex neuron [1]): 45%
- EC50 [2]: 154 µM

Structure (SMILES): CC(=O)[C@H]1CC[C@H]2[C@@H]3CC[C@H]4C[C@H](O)CC[C@]4(C)[C@H]3[C@@H](N)C[C@]12C
- Emax (Cerebral cortex neuron [1]): 140%
- EC50 [2]: 5.9 µM

Structure (SMILES): C#C[C@]1(O)C[C@]2(C)[C@@H](C(C)=O)CC[C@H]2[C@@H]2CC[C@H]3C[C@H](O)CC[C@]3(C)[C@H]21
- Emax (Cerebral cortex neuron [1]): 87%
- EC50 [2]: 32 µM

Structure (SMILES): CC(=O)[C@H]1CC[C@H]2[C@@H]3CC[C@@H]4C[C@H](O)CC[C@]4(C)C3=C(C)C[C@]12C
- Emax (Cerebral cortex neuron [1]): 97%
- EC50 [2]: 3 µM

Structure (SMILES): CC(=O)[C@H]1CC[C@H]2[C@@H]3CC[C@@H]4C[C@@](O)(C#Cc5ccccc5)CC[C@]4(C)[C@H]3[C@](O)(C#Cc3ccccc3)C[C@]12C
- Emax (Cerebral cortex neuron [1]): 0%
- EC50 [2]: > 100 µM

Structure (SMILES): CC(=O)[C@H]1CC[C@H]2[C@@H]3CC[C@H]4C[C@H](O)CC[C@]4(C)[C@H]3C[C@H](O)[C@]12C
- Emax (Cerebral cortex neuron [1]): 60%
- EC50 [2]: 46 µM

Structure (SMILES): CC(=O)[C@H]1CC[C@H]2[C@@H]3CC[C@H]4C[C@H](O)CC[C@]4(C)[C@H]3C[C@@H](N)[C@]12C
- Emax (Cerebral cortex neuron [1]): 0%
- EC50 [2]: > 300 µM

Structure (SMILES): CC(=O)[C@H]1CC[C@H]2[C@@H]3CC[C@H]4C[C@H](O)CC[C@]4(C)[C@H]3C[C@@H](O)[C@]12C
- Emax (Cerebral cortex neuron [1]): 28%
- EC50 [2]: 173 µM

Structure (SMILES): C#C[C@@]1(O)CC[C@@]2(C)[C@H](CC[C@H]3[C@@H]4CC[C@H](C(C)=O)[C@@]4(C)C[C@@](O)(C#C)[C@@H]32)C1
- Emax (Cerebral cortex neuron [1]): 61%
- EC50 [2]: 75 µM

Structure (SMILES): CC(=O)[C@H]1CC[C@H]2[C@@H]3CC[C@@H]4C[C@H](O)CC[C@]4(C)[C@H]3C(=O)C[C@]12C [RENANOLONE]
- Emax (Cerebral cortex neuron [1]): 42%
- EC50 [2]: 94 µM

Structure (SMILES): CC(=O)[C@H]1CC[C@H]2[C@@H]3CC[C@H]4C[C@H](O)CC[C@]4(C)[C@H]3C=C[C@]12C
- Emax (Cerebral cortex neuron [1]): 67%
- EC50 [2]: 7.4 µM

Structure (SMILES): CC(=O)[C@H]1CC[C@H]2[C@@H]3CC[C@H]4C[C@H](O)CC[C@]4(C)[C@H]3[C@@H]3O[C@@H]3[C@]12C
- Emax (Cerebral cortex neuron [1]): 9%
- EC50 [2]: > 300 µM

Structure (SMILES): CC(=O)[C@H]1CC[C@H]2[C@@H]3CC[C@H]4C[C@H](O)CC[C@]4(C)[C@H]3[C@@H](C)C[C@]12C
- Emax (Cerebral cortex neuron [1]): 97%
- EC50 [2]: 8 µM

Structure (SMILES): CC(=O)[C@H]1CC[C@H]2[C@@H]3CC[C@@H]4C[C@H](O)CC[C@]4(C)[C@H]3[C@@H](O)C[C@]12C
- Emax (Cerebral cortex neuron [1]): 25%
- EC50 [2]: > 300 µM

Structure (SMILES): CC(=O)[C@H]1CC[C@H]2[C@@H]3CC[C@H]4C[C@H](N)CC[C@]4(C)[C@H]3CC[C@]12C
- Activity (Cerebral cortex neuron [3]): 56%

Structure (SMILES): CC(=O)N[C@@H]1C[C@H]2[C@@H](CC[C@H]3C[C@H](O)CC[C@@]32C)[C@@H]2CC[C@H](C(C)=O)[C@@]12C
- Emax (Cerebral cortex neuron [1]): 0%
- EC50 [2]: > 100 µM

Structure (SMILES): CC(=O)[C@H]1CC[C@H]2[C@@H]3CC[C@@H]4C[C@H](O)CC[C@]4(C)[C@H]3[C@@H](C)C[C@]12C
- Emax (Cerebral cortex neuron [1]): 71%
- EC50 [2]: 14 µM

Structure (SMILES): CC(=O)[C@H]1CC[C@H]2[C@@H]3CC[C@H]4C[C@H](O)CC[C@]4(C)[C@H]3[C@@H](O)C[C@]12C
- Emax (Cerebral cortex neuron [1]): 117%
- EC50 [2]: 32 µM

Structure (SMILES): CC(=O)[C@H]1CC[C@H]2[C@@H]3CC[C@@H]4C[C@H](O)CC[C@]4(C)[C@H]3[C@](O)(C#Cc3ccccc3)C[C@]12C
- Emax (Cerebral cortex neuron [1]): 116%
- EC50 [2]: 1.2 µM

Structure (SMILES): CC(=O)[C@H]1CC[C@H]2[C@@H]3CC[C@H]4C[C@H](O)CC[C@]4(C)[C@H]3[C@H](O)C[C@]12C
- Emax (Cerebral cortex neuron [1]): 28%
- EC50 [2]: > 300 µM
